The results in this text go back to ChEMBL document CHEMBL1139336, “Discovery of alpha-amidosulfones as potent and selective agonists of CB2: synthesis, SAR, and pharmacokinetic properties” (Bioorg Med Chem Lett, 2009).

SMILES strings stand for the structures.

By Emax is commonly meant the greatest response seen or fitted, relative to the assay's reference. One may read the EC50 as the concentration at which the effect is half-maximal. One may read the clearance as the rate of elimination divided by the concentration. Low readings indicate inefficient removal, high ones efficient removal. By half-life is commonly meant the time in which the quantity being followed falls by half. A high value points to slow decline. As usually defined, the microsomal CLint is the capacity of the preparation to metabolise the compound, expressed as a volume cleared per time. By bioavailability is commonly meant dose-corrected exposure relative to a reference, in per cent. A low value points to little systemic uptake. Broadly, the Cmax is the peak of the concentration-time curve. In general, AUC(0-inf) refers to the area under the concentration-time curve extrapolated to infinity. A low value points to less exposure.

Series [1] concerns the target T1, Cannabinoid receptor 1 (Homo sapiens, UniProt P21554). Description: Agonist activity at human CB1 receptor expressed in SF9 cells assessed as inhibition of CP-55940-stimulated GTP binding relative to control. In a few lines:
(§1)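 Sf9 insect-cell membranes co-expressing hCB1 or hCB2 with Gαi3 (Bmax 1.7 pmol/ml). Compound added in 50 mM Hepes/0.1% BSA to buffer with 10 mM MgCl2, 150 mM NaCl, GDP, 10 nM GTP-Europium and 0.0005% saponin. Final DMSO was 1%. Incubated 45 min at room temperature, then filtered, washed and read by fluorescence at 615 nm. 3 µM CP55940 set 100% efficacy. Logistic fit, n = 2–20.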

Series [2] has as its target T2, Cannabinoid receptor 2 (Homo sapiens, UniProt P34972). Kind of series: Agonist activity at human CB2 receptor expressed in CHO cells assessed as suppression of forskolin-stimulated cAMP accumulation relative to control. The series is classed as functional, cell-based. In a few lines: (§2)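 CHO cells expressing human CB1 or CB2. Read-out was suppression of forskolin-induced cAMP production in whole cells. Emax was taken as the maximum of the dose–response curve. Values are means of n = 2–20 independent measurements, derived by logistic fit.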
For orientation: Cyclic AMP is a second messenger, typically raised through Gs and lowered through Gi signalling.

Series [3] has as its target T2, Cannabinoid receptor 2. Description: Agonist activity at human CB2 receptor expressed in SF9 cells assessed as inhibition of CP-55940-stimulated GTP binding. In a few lines: (§3)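 Sf9 membranes co-expressing hCB1 or hCB2 with Gαi3 (Bmax 1.7 pmol/ml). Europium-GTP (10 nM) binding in 50 mM Hepes, 0.1% BSA, 10 mM MgCl2, 150 mM NaCl, GDP, 0.0005% saponin, 1% DMSO. Compound tested from 0.01 nM upward. Incubated 45 min at room temperature, then filtered and washed; fluorescence read at 615 nm. 3 micromolar CP55940 defines 100% efficacy.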

The nature of series [4]: Clearance in Sprague-Dawley rat at 0.5 mg/kg, iv. The series is classed as ADME, organism-based. Further details: dose 0.5 mg/kg, route intravenous. The settings on record: in vivo. In a few lines: (§4)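 Single intravenous dose of 0.5 mg/kg given as a solution in DMSO to Sprague–Dawley rats; n = 2 animals.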
A short description of series [5]: Half life in Sprague-Dawley rat at 0.5 mg/kg, iv. Type of series: ADME, organism-based. Further details: dose 0.5 mg/kg, route intravenous. Particulars: in vivo. In a few lines: as §4
Series [6] deals with T2, Cannabinoid receptor 2. Kind of series: Agonist activity at human CB2 receptor expressed in CHO cells assessed as suppression of forskolin-stimulated cAMP accumulation. Type of series: functional, cell-based. In a few lines:
(§5)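 Forskolin-induced cAMP measured in CHO cells expressing human CB1 or CB2. EC50 from a logistic fit of the concentration–response curve. Emax taken as the maximum of the dose–response. Means of n = 2–20 independent measurements.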

The nature of series [7]: Intrinsic clearance in human liver microsomes. Type of series: ADME, Microsome.
In series [8] the target is T1, Cannabinoid receptor 1. Description: Agonist activity at human CB1 expressed in CHO cells receptor assessed as suppression of forskolin-stimulated cAMP accumulation relative to control. Type of series: functional, cell-based. The method in brief: as §2
Series [9] in a line: Volume of distribution at steady state in Sprague-Dawley rat at 0.5 mg/kg, iv. Further details: dose 0.5 mg/kg, route intravenous. Type of series: ADME, organism-based. Particulars: in vivo, read-out: Vdss. In a few lines: as §4
Series [10] in a line: Protein binding in rat plasma. Type of series: ADME, cell-free. The settings on record: read-out: PPB (converted).
Series [11] can be described thus: Intrinsic clearance in rat liver microsomes. Type of series: ADME, Microsome. On the technique in general: Microsomes from liver hold many membrane-bound enzymes, among them those of drug oxidation.
In series [12] the target is T1, Cannabinoid receptor 1. Kind of series: Agonist activity at human CB1 receptor expressed in SF9 cells assessed as inhibition of CP-55940-stimulated GTP binding. The method in brief:
as §3

For the next series, the system named is Rattus norvegicus. Description: Tmax in Sprague-Dawley rat at 10 mg/kg, po. Further details: dose 10 mg/kg, route oral. The settings on record: in vivo. The series is classed as ADME, organism-based. The method in brief:
(§6)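 Oral dose of 10 mg/kg in a 2% HPMC, 1% Tween 80 vehicle given to Sprague–Dawley rats; n = 3 animals.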

The target in series [13] is T1, Cannabinoid receptor 1. Kind of series: Agonist activity at human CB1 receptor expressed in CHO cells assessed as suppression of forskolin-stimulated cAMP accumulation. The series is classed as functional, cell-based. In a few lines: as §5
Series [14] can be described thus: Oral bioavailability in Sprague-Dawley rat at 10 mg/kg. Type of series: ADME, organism-based. The settings on record: in vivo. In a few lines: as §6
Series [15] is described as follows: Protein binding in human plasma. The series is classed as ADME, cell-free. Particulars: read-out: PPB (converted).
The target of series [16] is T2, Cannabinoid receptor 2. Kind of series: Agonist activity at human CB2 receptor expressed in SF9 cells assessed as inhibition of CP-55940-stimulated GTP binding relative to control. The method in brief:
as §1

Series [17] is described as follows: Cmax in Sprague-Dawley rat at 10 mg/kg, po. Type of series: ADME, organism-based. The arrangement: dose 10 mg/kg, route oral. Particulars: in vivo. In a few lines:
as §6

Series [18] in a line: AUC (0 to infinity) in Sprague-Dawley rat at 10 mg/kg, po. Type of series: ADME, organism-based. Further details: time infinity, dose 10 mg/kg, route oral. Particulars: plasma. In a few lines: as §6
For the next series, the species on record is Homo sapiens. Kind of series: Selectivity for human CB2 receptor over human CB1 receptor.

T1 sequence (P21554 whole entry): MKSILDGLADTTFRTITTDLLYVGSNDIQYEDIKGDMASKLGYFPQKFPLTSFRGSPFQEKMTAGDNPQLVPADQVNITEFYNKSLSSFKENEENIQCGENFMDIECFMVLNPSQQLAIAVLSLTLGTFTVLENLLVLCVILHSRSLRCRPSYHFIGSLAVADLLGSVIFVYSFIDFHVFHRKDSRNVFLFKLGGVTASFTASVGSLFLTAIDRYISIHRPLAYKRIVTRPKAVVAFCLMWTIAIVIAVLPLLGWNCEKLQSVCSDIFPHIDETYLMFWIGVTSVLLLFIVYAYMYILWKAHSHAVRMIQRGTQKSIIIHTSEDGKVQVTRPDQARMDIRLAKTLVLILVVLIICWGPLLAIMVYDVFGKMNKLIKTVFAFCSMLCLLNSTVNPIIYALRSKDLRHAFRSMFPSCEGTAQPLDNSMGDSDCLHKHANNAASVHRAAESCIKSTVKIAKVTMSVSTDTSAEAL
T2 sequence (P34972 whole entry): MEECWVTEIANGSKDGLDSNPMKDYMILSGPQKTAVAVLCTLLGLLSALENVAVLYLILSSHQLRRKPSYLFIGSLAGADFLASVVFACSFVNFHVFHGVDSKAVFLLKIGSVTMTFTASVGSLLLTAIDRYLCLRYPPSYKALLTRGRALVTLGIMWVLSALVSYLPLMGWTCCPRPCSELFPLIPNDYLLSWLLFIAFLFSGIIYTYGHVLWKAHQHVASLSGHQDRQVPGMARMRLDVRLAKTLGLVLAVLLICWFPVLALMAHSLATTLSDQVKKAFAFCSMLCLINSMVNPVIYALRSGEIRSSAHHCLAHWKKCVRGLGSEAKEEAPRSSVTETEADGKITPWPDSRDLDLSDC

With `CC(C)(C(=O)Nc1ccc(Cl)c(C(F)(F)F)c1)S(=O)(=O)c1ccc(Cl)cc1`, the Emax was found to be 22% on Cannabinoid receptor 1 [1], 96% at Cannabinoid receptor 2 [2], 39% at Cannabinoid receptor 1 [8] and 102% on Cannabinoid receptor 2 [16]. Further, the EC50 at Cannabinoid receptor 2 [3] was 20 nM; at Cannabinoid receptor 2 [6], 5 nM; on Cannabinoid receptor 1 [12], 700000 nM; on Cannabinoid receptor 1 [13], above 2000 nM. In addition, the clearance in series [4] is 9 mL/min/kg. Besides, the half-life in series [5] is 14 h. The microsomal CLint in series [7] and in series [11] was 14 µL/min/mg each time. The Vd in series [9] was 9.3 L/kg. Further, the fraction unbound in [10] is 0.003; in series [15], 0.002. For the same compound, the Tmax in the series with Rattus norvegicus is 1.7%. Also, the bioavailability in series [14] stood at 52%. The same compound showed a Cmax in [17] of 560 ng/mL. This compound also registered an AUC(0-inf) in series [18] of 9680 ng·h/mL.
In the case of `Cn1nc(C(C)(C)C)cc1NC(=O)C(C)(C)S(=O)(=O)c1ccc(Cl)cc1`, the Emax is 37% on Cannabinoid receptor 1 [1], 92% on Cannabinoid receptor 2 [2], 12% at Cannabinoid receptor 1 [8] and 104% on Cannabinoid receptor 2 [16]. In addition, the EC50 is 26 nM on Cannabinoid receptor 2 [3], 25 nM on Cannabinoid receptor 2 [6], 223000 nM at Cannabinoid receptor 1 [12] and above 2000 nM at Cannabinoid receptor 1 [13]. In series [4], this compound gave a clearance of 20 mL/min/kg. Also, the half-life in series [5] is 1.9 h. The microsomal CLint was 14 µL/min/mg in [7] and 20 µL/min/mg in series [11]. Further, in [9], the Vd worked out at 2 L/kg. Moreover, the results for the fraction unbound in series [10] and in series [15] were 0.06 and 0.064, respectively. Besides, the Tmax with Rattus norvegicus is 0.67%. For the same compound, the bioavailability in series [14] came out at 43%. The compound further displayed a Cmax in series [17] of 971 ng/mL. This compound also displayed an AUC(0-inf) in series [18] of 3570 ng·h/mL.
As to `CC(C)(C(=O)Nc1cnc2ccccc2c1)S(=O)(=O)c1ccc(C(F)(F)F)cc1`, the Emax at Cannabinoid receptor 1 [1] was determined as 86%; on Cannabinoid receptor 2 [2], 96%; at Cannabinoid receptor 1 [8], 93%; at Cannabinoid receptor 2 [16], 88%. For the same compound, the Selectivity ratio in the series listed under Homo sapiens amounted to 10. Moreover, the EC50 was found to be 96 nM on Cannabinoid receptor 2 [3], 8 nM at Cannabinoid receptor 2 [6], 710 nM on Cannabinoid receptor 1 [12] and 82 nM at Cannabinoid receptor 1 [13].
